Calls of active or inactive are those of the source.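 The calls were made as follows, unless noted: active = inhibition above 20% together with a positive visual image hit; inconclusive = visual image hit but inhibition not above 20%; inactive = no visual image hit.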
What was measured:
[1] = inhibitors of TNFa-induced NFkB p65 translocation, primary screen, imaging, HUVEC, MLSMR starter and 10KST1 sets (AID 438); details: HUVEC TNFa-induced p65 nuclear translocation; cell count: measured here: nuclei count (cytotoxicity indicator), at 2.08 µM; inhibition: at 2 µM, stronger effect = higher value, 0% TNFa-plus-vehicle, 100% no-TNFa wells;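 also: compound added about 3h40 before a 20 min TNFalpha stimulation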;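 as to inhibition: signal is the nuclear over cytoplasmic p65 intensity ratio per well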
[2] = inhibitors of mutant huntingtin aggregation, primary screen, imaging, exon1htt(103Q)mCFP cells, high-content imaging (AID 483;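 active = visual image review flags a hit and inhibition of aggregation exceeds 20%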;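 also: compound exposure lasted 3 days before fixation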;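 as to nuclei count: percent of the per-plate median nuclei count of sample wells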); details: exon1htt(103Q)mCFP cell line, aggregate imaging, at 2 µM; inhibition of aggregation: stronger effect = higher value; nuclei count: measured here: cell count, toxicity
[3] = inhibitors of E-selectin induction by TNFa, primary screen, imaging, HUVEC, immunofluorescence, MLSMR starter and 10KST1 sets (AID 487;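 active = visually confirmed hit in the image check and inhibition above 20%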;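 as to inhibition: signal is fraction of cell area covered by stained E-selectin grains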;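 as to nuclei count: 100% = median nuclei count of all wells on the same plate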); details: HUVEC TNFalpha-induced E-selectin immunofluorescence imaging, at 2 µM; inhibition: stronger effect = higher value; nuclei count: measured here: cell number, toxicity
[4] = biological target: Voltage-gated potassium channel subunit beta-2 (Rattus norvegicus) (UniProt P62483); test: KvBeta enzyme negative modulators, primary screen, biochemical, NADPH fluorescence (AID 622;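 active = fluorescence slope higher than the sample average by over 3 SD, cut at about -0.22 in these data, passing the limit was not always enough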;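 also: slope of raw intensity against log time taken from 70 to 1610 s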); details: recombinant KvBeta, 4-cyanobenzaldehyde reduction, at 10 µM, stronger effect = higher value
Voltage-gated potassium channel subunit beta-2 (Rattus norvegicus), sequence (P62483 whole entry, looked up): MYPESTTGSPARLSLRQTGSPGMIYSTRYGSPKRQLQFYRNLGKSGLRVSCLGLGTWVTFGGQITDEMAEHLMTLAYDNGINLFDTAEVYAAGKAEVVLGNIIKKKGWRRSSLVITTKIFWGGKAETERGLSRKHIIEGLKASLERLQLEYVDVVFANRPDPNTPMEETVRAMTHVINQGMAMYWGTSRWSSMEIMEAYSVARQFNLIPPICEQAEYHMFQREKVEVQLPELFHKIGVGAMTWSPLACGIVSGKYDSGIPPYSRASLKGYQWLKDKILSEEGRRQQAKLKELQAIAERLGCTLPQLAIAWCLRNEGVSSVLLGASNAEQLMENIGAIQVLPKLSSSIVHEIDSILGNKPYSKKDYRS

[5] = biological target: Voltage-gated potassium channel subunit beta-2 (Rattus norvegicus) (UniProt P62483); test: KvBeta positive modulators, primary screen, biochemical, NADPH fluorescence (AID 623;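 active = NADPH fluorescence slope more negative than the mean of all samples by about 3 SD, 99.7% confidence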;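 also: fluorescence intensity change per second fitted from 20 to 320 s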); details: Recombinant KvBeta, NADPH fluorescence decrease slope, 10 min; at 10 µM; stronger effect = lower value
[6] = biological target: Muscarinic acetylcholine receptor M4 (Homo sapiens) (UniProt P08173); test: compounds altering M4/GIRK thallium flux, either direction, primary screen, M4 allosteric agonist project, cell-based, HEK293 M4/GIRK, BTC-AM (AID 625;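 active = fluorescence slope after compound addition differing from the mean of all tested samples at 99.7% confidence, mostly higher but some lower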;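 also: thallium influx through GIRK channels coupled to M4 in HEK293 cells with BTC-AM dye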); details: at 10 µM, actives lie on both sides
Muscarinic acetylcholine receptor M4 (Homo sapiens), sequence (P08173 whole entry, looked up): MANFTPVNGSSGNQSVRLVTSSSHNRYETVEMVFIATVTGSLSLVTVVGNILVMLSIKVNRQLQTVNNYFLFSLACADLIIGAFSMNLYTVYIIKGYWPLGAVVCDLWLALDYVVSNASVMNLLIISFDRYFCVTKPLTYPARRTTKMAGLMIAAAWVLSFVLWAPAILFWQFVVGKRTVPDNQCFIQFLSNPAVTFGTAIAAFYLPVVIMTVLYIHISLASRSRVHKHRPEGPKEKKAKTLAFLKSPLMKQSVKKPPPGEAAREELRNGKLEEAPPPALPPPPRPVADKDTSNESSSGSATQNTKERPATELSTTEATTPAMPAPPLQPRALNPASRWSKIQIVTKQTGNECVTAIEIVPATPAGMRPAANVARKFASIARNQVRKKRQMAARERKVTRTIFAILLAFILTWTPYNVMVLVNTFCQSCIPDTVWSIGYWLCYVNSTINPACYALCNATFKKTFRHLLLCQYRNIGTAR
How it was run: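 Material – HEK293 cells with M4 receptor and GIRK channels · Buffer or medium – pH 7.3 thallium assay buffer · Doses – one dose, 10 µM final · Timing – cells overnight at 37 °C, BTC-AM loading 1 h, reads 2 min total · Measured by – kinetic fluorescence with BTC-AM dye · Controls – carbachol and DMSO controls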

[7] = inhibitors of Sendai virus-induced IRF3 signaling, primary screen, TLR/RLR signaling modifier project, cell-based, Sendai virus stimulus, luciferase, 10K MLSCN set (AID 602276;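 active = inhibition at or above 50% at 10 µM; inactive = inhibition below 50%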;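 also: firefly luciferase from ISG56 promoter only with Renilla not read in this screen; 0% = Sendai virus plus DMSO and 100% = medium plus DMSO without virus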); details: HEK293 RL24 IRF3 luciferase reporter, at 10 µM, stronger effect = higher value
[8] = inhibitors of poly I:C-induced TLR3 signaling, primary screen, cell-based, poly I:C stimulus, luciferase, 10K MLSCN set (AID 602277;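 active = inhibition of the reporter signal at or above 50%; inactive = inhibition below 50%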); details: HEK293-TLR3 RL24 IRF3 luciferase reporter, at 10 µM, stronger effect = higher value

| Compound | cell count [1] | inhibition [1] | inhibition of aggregation [2] | nuclei count [2] [%] | inhibition [3] | nuclei count [3] [%] | fluorescence slope [4] | NADPH fluorescence slope [5] | fluorescence slope [6] | inhibition [7] | inhibition [8] |
| --- | --- | --- | --- | --- | --- | --- | --- | --- | --- | --- | --- |
| CCN(CC)CCNC(=O)C1CCN(S(=O)(=O)N2CCCCC2)CC1 | 634 | 2.6% (inactive) | -30.2% (inactive) | 48.9 | -41.5% (inactive) | 109 | -0.412 (inactive) | 2.2e-05 (inactive) | 0.00434 (inactive) | 11.3% (inactive) | 15.8% (inactive) |
| O=c1[nH]c2c(s1)C(c1ccco1)C1C3CCC(C3)C1S2 (configuration not stated) | 220 | 9.2% (inactive) | 12.3% (inactive) | 89.5 | -32.2% (inactive) | 108 | -0.574 (inactive) | -4.2e-05 (inactive) | 0.00506 (inactive) | 12.1% (inactive) | 26.3% (inactive) |
| Cc1nc(NCc2ccccn2)c2ccccc2n1 | 416 | -13.6% (inactive) | 13% (inactive) | 69.7 | -49.1% (inactive) | 121 | -0.572 (inactive) | -4.7e-05 (inactive) | 0.00634 (inactive) | 4.35% (inactive) | -44.1% (inactive) |
| COc1ccccc1OC(=O)c1ccc(SC)cc1OC | 384 | -15.2% (inactive) | 6.6% (inactive) | 99.3 | 7.8% (inactive) | 116 | -0.57 (inactive) | -2.8e-05 (inactive) | 0.00466 (inactive) | -1.26% (inactive) | 2.42% (inactive) |
| Brc1ccc(C2=Nn3c(nnc3-c3ccncc3)SC2)cc1 | 369 | 2.2% (inactive) | -12.9% (inactive) | 123 | -12.7% (inactive) | 117 | -0.544 (inactive) | 3.4e-05 (inactive) | 0.00451 (inactive) | 13.7% (inactive) | 0.85% (inactive) |
| Cc1ccc(-n2ncc3c(Nc4c(C)n(C)n(-c5ccccc5)c4=O)ncnc32)c(C)c1 | 443 | 9.3% (inactive) | 6.8% (inactive) | 96.6 | -81.8% (inactive) | 120 | -0.538 (inactive) | -2.2e-05 (inactive) | 0.0045 (inactive) | 13.9% (inactive) | 12.5% (inactive) |
| Cc1ccc(Cn2c(C)nc3c(c2=O)c2nc4ccccc4nc2n3Cc2ccco2)cc1 | 623 | -5.4% (inactive) | -11% (inactive) | 111 | -33.1% (inactive) | 91.7 | -0.557 (inactive) | -5.9e-05 (inactive) | 0.00181 (inactive) | 16.5% (inactive) | 28.3% (inactive) |
| Cc1ccccc1C(=O)N1CCC(C(=O)Nc2ccc(S(=O)(=O)N3CCCC3)cc2)CC1 | 186 | 6.1% (inactive) | -11% (inactive) | 105 | 12.2% (inactive) | 97.5 | -0.566 (inactive) | -3.8e-05 (inactive) | 0.0067 (inactive) | 8.84% (inactive) | 16.9% (inactive) |
| Cc1nn(-c2ccccc2)c(Cl)c1C1C(C#N)=C(N)OC2=C1C(=O)CC(C)(C)C2 (configuration not stated) | 378 | 5.6% (inactive) | -4.8% (inactive) | 100 | -110% (inactive) | 113 | -0.577 (inactive) | -3.7e-05 (inactive) | 0.00783 (inactive) | 6.31% (inactive) | 31.1% (inactive) |
| Cc1nnc(N(Cc2ccco2)C(=O)c2cccc(C#N)c2)s1 | 428 | 7.3% (inactive) | 9.6% (inactive) | 101 | 11.7% (inactive) | 111 | -0.569 (inactive) | -1.4e-05 (inactive) | 0.00607 (inactive) | -0.114% (inactive) | 5.23% (inactive) |
| CN(CC(=O)Nc1ccccc1Cl)C(=O)COC(=O)CNC(=O)c1ccc(Br)o1 | 436 | -13.1% (inactive) | -3.1% (inactive) | 115 | -13.8% (inactive) | 107 | -0.607 (inactive) | 2.6e-05 (inactive) | 0.00546 (inactive) | 15.4% (inactive) | 30.4% (inactive) |
| CC(=O)C1=C(O)C(=O)N(Cc2ccco2)C1c1ccc2c(c1)OCO2 (configuration not stated) | 403 | 10.9% (inactive) | 1.6% (inactive) | 104 | 7.1% (inactive) | 116 | -0.513 (inactive) | -2.5e-05 (inactive) | 0.00429 (inactive) | 0.0775% (inactive) | 11.9% (inactive) |
| CCc1nc(N[C@@H](Cc2c[nH]c3ccccc23)C(=O)O)c2oc3ccccc3c2n1 | 570 | -0.4% (inactive) | -19.4% (inactive) | 101 | -59.6% (inactive) | 98.6 | -0.4 (inactive) | 4.2e-05 (inactive) | 0.00556 (inactive) | 10.8% (inactive) | 9.74% (inactive) |
| CCC(C)NC(=O)C1CCCN(S(=O)(=O)c2ccc(-n3cnnn3)cc2)C1 (configuration not stated) | 518 | -5.4% (inactive) | 13.6% (inactive) | 104 | -9.5% (inactive) | 108 | -0.279 (inactive) | 8.9e-07 (inactive) | 0.00556 (inactive) | -2.34% (inactive) | -2.75% (inactive) |
| CCCCc1ccc(NC(=O)c2c(C)noc2C)cc1 | 451 | -2.5% (inactive) | 0.1% (inactive) | 109 | 47.3% (inactive) | 95.2 | -0.563 (inactive) | -0.000106 (inactive) | 0.00365 (inactive) | -8.01% (inactive) | -38.5% (inactive) |
| CN1CCN(C(=O)c2cnn3c(C(F)F)cc(C4CC4)nc23)CC1 | 277 | -6.3% (inactive) | -15.2% (inactive) | 63.5 | -8.6% (inactive) | 100 | -0.513 (inactive) | -0.000106 (inactive) | 0.00468 (inactive) | 21% (inactive) | 30% (inactive) |
| COc1ccc(-c2noc(CN3CCC(Cc4ccccc4)CC3)n2)cc1 | 322 | -0.7% (inactive) | -24.1% (inactive) | 104 | -98.5% (inactive) | 123 | -0.553 (inactive) | 6.3e-06 (inactive) | 0.00696 (inactive) | -7.04% (inactive) | -6.07% (inactive) |
| COc1ccccc1NC(=O)CC(NCc1ccccc1)C(=O)O (configuration not stated) | 405 | -8.3% (inactive) | -9.7% (inactive) | 63.1 | 14.4% (inactive) | 100 | -0.223 (inactive) | -1.3e-05 (inactive) | 0.00589 (inactive) | 8.88% (inactive) | 5.77% (inactive) |
| CCOc1ccccc1N1CCN(c2nc(N)c(C#N)c(CC#N)c2C#N)CC1 | 687 | -1.7% (inactive) | -18.6% (inactive) | 88.7 | -68.9% (inactive) | 105 | -0.592 (inactive) | -1e-05 (inactive) | 0.00416 (inactive) | 20.4% (inactive) | 17.9% (inactive) |
| COc1ccc(OC)c(C2=NOC(C(=O)NCCN3CCOCC3)C2)c1 (configuration not stated) | 715 | -22.4% (inactive) | 12.9% (inactive) | 96 | -20.4% (inactive) | 85.7 | -0.62 (inactive) | 3.7e-06 (inactive) | 0.00547 (inactive) | 17.7% (inactive) | 25% (inactive) |
| COc1ccccc1NC(=O)c1nnn(CC(=O)Nc2ccccc2)c1N | 234 | -4.4% (inactive) | -30.9% (inactive) | 95.9 | -9.9% (inactive) | 103 | -0.416 (inactive) | 5.5e-05 (inactive) | 0.00673 (inactive) | 9.85% (inactive) | 23.6% (inactive) |
| O=C(Nc1cccc2c1CCCC2)C1CCN(c2nnnn2-c2ccccc2)CC1 | 653 | 1.7% (inactive) | 0.3% (inactive) | 109 | -20.6% (inactive) | 109 | -0.566 (inactive) | 2.3e-05 (inactive) | 0.00472 (inactive) | 10.2% (inactive) | 10.8% (inactive) |
| COc1ccc(-c2noc(CCC(=O)NCCCN3CCC(Cc4ccccc4)CC3)n2)cc1 | 335 | 7.8% (inactive) | 2% (inactive) | 94 | -46.3% (inactive) | 108 | -0.547 (inactive) | -2.4e-05 (inactive) | 0.00434 (inactive) | 3.44% (inactive) | -1.77% (inactive) |
| CCNc1nc(NCC)n2c(SCc3nc4ccccc4c(=O)[nH]3)nnc2n1 | 554 | -3.9% (inactive) | 9.2% (inactive) | 84.7 | -31.4% (inactive) | 113 | -0.539 (inactive) | -0.000149 (inactive) | 0.00293 (inactive) | -0.856% (inactive) | -4.01% (inactive) |
| CC(=O)N1C(=O)c2cccc3cccc(c23)C(=O)N1C(C)=O | 776 | 4.6% (inactive) | -3.8% (inactive) | 93.6 | -62.5% (inactive) | 120 | -0.444 (inactive) | -2.9e-05 (inactive) | 0.00473 (inactive) | 18.6% (inactive) | 15.3% (inactive) |
| COc1cc(-c2nnc(SCC(=O)c3ccc(C)cc3)o2)cc(OC)c1OC | 378 | 1.7% (inactive) | -8.1% (inactive) | 87.7 | 28.9% (inactive) | 83.6 | -0.607 (inactive) | 2.5e-05 (inactive) | 0.00366 (inactive) | -8.63% (inactive) | -7.77% (inactive) |
| CCc1ccccc1NC(=O)CN(c1cccc(OC)c1)S(C)(=O)=O | 345 | 2.5% (inactive) | -3.1% (inactive) | 99 | -28.2% (inactive) | 111 | -0.544 (inactive) | -7.9e-05 (inactive) | 0.00451 (inactive) | -7.55% (inactive) | -6.22% (inactive) |

Reference: PubChem BioAssay
